Here are results for 5 compounds from ChEMBL document CHEMBL4033780, “Lipidated Brartemicin Analogues Are Potent Th1-Stimulating Vaccine Adjuvants” (J Med Chem, 2018).

The source made the active and inactive calls. No cut-off for these calls is given here.

In series [1] the target is T1, C-type lectin domain family 4 member E (Mus musculus) (UniProt Q9R0Q8).
T1 sequence (whole entry): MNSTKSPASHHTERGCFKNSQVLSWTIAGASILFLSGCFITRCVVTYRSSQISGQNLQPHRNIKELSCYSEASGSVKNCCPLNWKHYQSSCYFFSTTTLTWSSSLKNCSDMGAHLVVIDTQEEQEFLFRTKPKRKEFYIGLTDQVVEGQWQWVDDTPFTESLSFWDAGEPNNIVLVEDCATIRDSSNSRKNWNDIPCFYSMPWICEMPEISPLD
As to the kind of experiment: Agonist activity at mincle in wild type C57BL/6 mouse GM-CSF derived BMDM assessed as increase in TNF release at 0.1 to 1 nmol after 24 hrs by sandwich ELISA. A digest of the protocol: (§1)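 Wild-type or Mincle−/− C57BL/6 bone marrow was cultured 8 days with GM-CSF 50 ng/mL in complete RPMI. Macrophages were detached with Acutase and seeded on ligand-coated plates (0.1 or 1 nmol/well); LPS 100 ng/mL was used as comparator. Supernatant was taken at 24 h and TNF, IL-6, IL-1β and MIP-2 measured by sandwich ELISA. Representative of three experiments in triplicate (±SD).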
On the technique in general: An ELISA detects its analyte on a solid surface through an enzyme-linked reagent.

Series [2] deals with T1, C-type lectin domain family 4 member E (Mus musculus). As to the kind of experiment: Agonist activity at mincle in wild type C57BL/6 mouse GM-CSF derived BMDM assessed as increase in IL-6 release at 0.1 to 1 nmol after 24 hrs by sandwich ELISA. The method, boiled down: as §1
Series [3] shares this target. As to the kind of experiment: Agonist activity at mincle in wild type C57BL/6 mouse GM-CSF derived BMDM assessed as increase in IL-1beta release at 0.1 to 1 nmol after 24 hrs by sandwich ELISA. A digest of the protocol: as §1
Series [4] shares this target. The series is described as follows: Agonist activity at mouse mincle coupled with FcRgamma expressed in 2B4-NFAT-GFP reporter cells up to 1 nmol after 18 hrs by flow cytometric analysis. It counts as cell-based. A digest of the protocol:
(§2)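 2B4 NFAT-GFP reporter cells expressing mouse or human Mincle plus FcRγ were placed on plates coated with ligand at 0.01, 0.1 or 1 nmol/well; cells expressing FcRγ only served as negative control. Ligand was coated from isopropanol, 0.05 mM, and solvent evaporated. After 18 h, cells were harvested, stained with propidium iodide and GFP read by flow cytometry. Mean of three experiments in duplicate (±SEM).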

For series [5], the system named is BMDM. As to the kind of experiment: Immunostimulatory activity in mincle-/- C57BL/6 mouse GM-CSF derived BMDM assessed as increase in TNF release at […] after 24 hrs by sandwich ELISA method. Format: functional, cell-based. The method, boiled down:
as §1

Series [6] addresses T1, C-type lectin domain family 4 member E (Mus musculus). The series is described as follows: Agonist activity at mincle in wild type C57BL/6 mouse GM-CSF derived BMDM assessed as increase in MIP2 release at 0.1 to 1 nmol after 24 hrs by sandwich ELISA. The method, boiled down: as §1
Series [7] addresses T2, C-type lectin domain family 4 member E (Homo sapiens) (UniProt Q9ULY5).
T2 sequence (whole entry): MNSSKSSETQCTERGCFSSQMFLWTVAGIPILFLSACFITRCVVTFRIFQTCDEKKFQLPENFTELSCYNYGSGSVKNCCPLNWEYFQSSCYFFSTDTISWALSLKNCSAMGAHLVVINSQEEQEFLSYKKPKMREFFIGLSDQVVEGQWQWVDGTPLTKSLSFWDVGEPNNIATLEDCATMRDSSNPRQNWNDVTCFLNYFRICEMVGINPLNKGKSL
The series is described as follows: Binding affinity to recombinant human mincle extracellular domain fused with human IgG Fc expressed in HEK293T cells at 0.1 nmol by ELISA. It counts as cell-based. The note with it: HEK-293T.

The test system of series [8] is BMDM. As to the kind of experiment: Immunostimulatory activity in mincle-/- C57BL/6 mouse GM-CSF derived BMDM assessed as increase in IL-1beta release at […] after 24 hrs by sandwich ELISA method. It counts as functional, cell-based. A digest of the protocol:
as §1

The nature of series [9]: Toxicity in Atlantic horseshoe crab blood limulus amebocyte lysate by chromogenic endotoxin test. The settings on record: limulus polyphemus. A digest of the protocol: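 Endotoxin was measured by chromogenic Limulus amebocyte lysate assay at a sensitivity of ≤0.1 EU/mL.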
Series [10] has as its system BMDM. The series is described as follows: Immunostimulatory activity in mincle-/- C57BL/6 mouse GM-CSF derived BMDM assessed as increase in MIP2 release at […] after 24 hrs by sandwich ELISA method. Format: functional, cell-based. The method, boiled down:
as §1

Series [11] relates to BMDM. The series is described as follows: Immunostimulatory activity in mincle-/- C57BL/6 mouse GM-CSF derived BMDM assessed as increase in IL-6 release at […] after 24 hrs by sandwich ELISA method. It counts as functional, cell-based. The method, boiled down:
as §1

The target in series [12] is T1, C-type lectin domain family 4 member E (Mus musculus). The series is described as follows: Binding affinity to recombinant mouse mincle extracellular domain fused with human IgG Fc expressed in HEK293T cells at 0.1 nmol by ELISA. Format: cell-based. The settings on record: HEK-293T.
Series [13] concerns the target T2, C-type lectin domain family 4 member E (Homo sapiens). The series is described as follows: Agonist activity at human mincle coupled with FcRgamma expressed in 2B4-NFAT-GFP reporter cells after 18 hrs by flow cytometric analysis. Format: cell-based. The method, boiled down:
as §2
In general terms: In flow cytometry, cells or beads pass a laser one at a time.

The target of series [14] is T1, C-type lectin domain family 4 member E (Mus musculus). The series is described as follows: Agonist activity at mouse mincle coupled with FcRgamma expressed in 2B4-NFAT-GFP reporter cells after 18 hrs by flow cytometric analysis. Format: cell-based. A digest of the protocol:
as §2

For series [15], the target named is T2, C-type lectin domain family 4 member E (Homo sapiens). As to the kind of experiment: Agonist activity at human mincle coupled with FcRgamma expressed in 2B4-NFAT-GFP reporter cells at higher concentration after 18 hrs by flow cytometric analysis. It counts as cell-based. A digest of the protocol:
as §2

Turning to `Cc1cc(O)cc(O)c1C(=O)OC[C@H]1O[C@H](O[C@H]2O[C@H](COC(=O)c3c(C)cc(O)cc3O)[C@@H](O)[C@H](O)[C@H]2O)[C@H](O)[C@@H](O)[C@@H]1O` [BRARTEMICIN], the outcome in series [1], in [2], in series [3], in [4], in series [5] and in series [6] was inactive. In addition, the outcome in [7], in series [8], in series [10], in series [11] and in [12] was inactive. Moreover, the Activity result in series [9] is recorded as “<= 0.1 EU/ml”.

Take `O=C(OC[C@H]1O[C@H](O[C@H]2O[C@H](COC(=O)c3ccc(O)cc3O)[C@@H](O)[C@H](O)[C@H]2O)[C@H](O)[C@@H](O)[C@@H]1O)c1ccc(O)cc1O`: the outcome in series [1], in [2], in [3], in series [4], in series [5] and in [6] was inactive. The outcome in series [7], in series [8], in series [10], in [11] and in series [12] was inactive. For the same compound, the Activity entry in series [9] was “<= 0.1 EU/ml”.

Turning to `CCCCCCCCCCCCCCCCCCOc1ccc(C(=O)OC[C@H]2O[C@H](O[C@H]3O[C@H](COC(=O)c4ccc(OCCCCCCCCCCCCCCCCCC)cc4)[C@@H](O)[C@H](O)[C@H]3O)[C@H](O)[C@@H](O)[C@@H]2O)cc1`, the result in series [1], in series [2], in series [3], in series [6], in [7] and in [12] was Active. Further, the outcome in series [5], in series [8], in series [10] and in series [11] was inactive. The figures for the Activity result in series [13], in [14] and in series [9] were “Dose-dependent effect”, “Dose-dependent effect” and “<= 0.1 EU/ml”, respectively.

Turning to `CCCCCCCCCCCCCCCCCCOc1cc(C)c(C(=O)OC[C@H]2O[C@H](O[C@H]3O[C@H](COC(=O)c4c(C)cc(OCCCCCCCCCCCCCCCCCC)cc4O)[C@@H](O)[C@H](O)[C@H]3O)[C@H](O)[C@@H](O)[C@@H]2O)c(O)c1`, the result in [1], in series [2], in series [3], in [6], in series [7] and in series [12] was Active. In addition, the outcome in series [5], in series [8], in series [10] and in series [11] was inactive. Further, the Activity result was “Dose-dependent effect” in [13], “Dose-dependent effect” in [14] and “<= 0.1 EU/ml” in [9].

Consider `COc1ccc(C(=O)OC[C@H]2O[C@H](O[C@H]3O[C@H](COC(=O)c4ccc(OC)cc4O)[C@@H](O)[C@H](O)[C@H]3O)[C@H](O)[C@@H](O)[C@@H]2O)c(O)c1`, for which the result in series [1], in [2], in series [3], in series [5], in series [6] and in series [7] was inactive. For the same compound, the result in [8], in series [10], in [11] and in series [12] was inactive. In addition, the result in [15] was Active. For the same compound, the Activity result in series [9] is given as “<= 0.1 EU/ml”.
